Measured values taken from ChEMBL document CHEMBL4834420, “Projected Dose Optimization of Amino- and Hydroxypyrrolidine Purine PI3Kδ Immunomodulators” (J Med Chem, 2021).
pIC50: −log10 of the molar value. Converted amounts (≈) assume the structure as drawn.

Assays:
[1] = Trough plasma concentration C57BL/6 mouse at 100 mg/kg; assay type: ADME, organism-based; conditions: in vivo, read-out: Cmin
Procedure, shortened: (§1)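 C57BL/6-Foxp3-GFP reporter mice were dosed at 30 and 100 mg/kg/day for up to 7 days, with exposure determined at 100 mg/kg. The unbound Cmax and trough values were derived from total plasma levels. Treg readout was bioluminescence imaging 10 min after 3 mg luciferin ip, reported as radiance in photons/s/cm²/steradian.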

[2] = Unbound Cmax in C57BL/6 mouse at 100 mg/kg; assay type: ADME, organism-based; conditions: in vivo; procedure, shortened: as §1
[3] = Half-life in Wistar Han rat; assay type: ADME; conditions: in vivo
[4] = molecular target: T1, Phosphatidylinositol 4,5-bisphosphate 3-kinase catalytic subunit delta isoform (Mus musculus) (UniProt O35904); test: Inhibition of PI3Kdelta in Foxp3-GFP C57BL/6 mouse assessed as reduction in Treg population at 30 to 100 mg/kg administered upto 7 days; assay type: organism-based; parameters: scale not given: the % may be the effect or the level left; conditions: dose 30-100 mg/kg, time day <=7
T1 sequence (whole entry): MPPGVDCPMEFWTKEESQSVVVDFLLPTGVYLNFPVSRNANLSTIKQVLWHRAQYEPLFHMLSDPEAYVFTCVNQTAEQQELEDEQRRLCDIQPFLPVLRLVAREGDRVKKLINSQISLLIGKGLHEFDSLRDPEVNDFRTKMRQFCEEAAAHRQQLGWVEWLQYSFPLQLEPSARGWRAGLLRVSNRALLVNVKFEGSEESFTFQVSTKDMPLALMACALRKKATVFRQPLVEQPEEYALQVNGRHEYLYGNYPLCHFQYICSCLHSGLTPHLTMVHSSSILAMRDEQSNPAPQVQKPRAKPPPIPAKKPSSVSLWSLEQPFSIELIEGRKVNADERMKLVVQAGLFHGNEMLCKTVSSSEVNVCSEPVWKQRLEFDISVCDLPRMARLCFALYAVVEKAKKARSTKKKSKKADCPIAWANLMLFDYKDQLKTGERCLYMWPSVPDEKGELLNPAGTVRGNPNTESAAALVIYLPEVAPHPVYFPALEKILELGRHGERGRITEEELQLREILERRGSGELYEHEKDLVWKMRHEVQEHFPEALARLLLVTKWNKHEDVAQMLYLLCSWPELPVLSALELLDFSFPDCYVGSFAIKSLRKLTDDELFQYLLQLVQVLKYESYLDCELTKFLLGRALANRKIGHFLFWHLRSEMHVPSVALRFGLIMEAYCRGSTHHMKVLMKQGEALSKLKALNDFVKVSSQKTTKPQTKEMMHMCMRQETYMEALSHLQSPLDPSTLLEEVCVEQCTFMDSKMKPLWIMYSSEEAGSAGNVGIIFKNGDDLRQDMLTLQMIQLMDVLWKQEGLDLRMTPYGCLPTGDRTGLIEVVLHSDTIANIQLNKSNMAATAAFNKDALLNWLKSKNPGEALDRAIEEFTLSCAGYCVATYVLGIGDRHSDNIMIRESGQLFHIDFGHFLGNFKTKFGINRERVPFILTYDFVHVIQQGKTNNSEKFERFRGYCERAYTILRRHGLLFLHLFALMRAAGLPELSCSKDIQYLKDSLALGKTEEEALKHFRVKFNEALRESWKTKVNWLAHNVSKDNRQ
Procedure, shortened: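 C57BL/6 Foxp3-GFP reporter mice were dosed at 30 and 100 mg/kg/day for up to 7 days. Treg population was monitored by bioluminescence imaging 10 min after ip injection of 3 mg luciferin. Radiance was quantified as photons/s/cm²/steradian. Diphtheria toxin served as a positive control.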

[5] = Unbound trough plasma concentration Brown Norway rat at 30 mg/kg, po; assay type: ADME, organism-based; conditions: in vivo
[6] = molecular target: Voltage-gated inwardly rectifying potassium channel KCNH2 (Homo sapiens, UniProt Q12809); test: Inhibition of hERG (unknown origin)
[7] = Half-life in Beagle dog; assay type: ADME, Canis lupus familiaris; conditions: in vivo
[8] = molecular target: T2, Solute carrier organic anion transporter family member 1B1 (Homo sapiens, UniProt Q9Y6L6); test: Inhibition of OATP1B1 (unknown origin)
T2 sequence (Q9Y6L6 whole entry): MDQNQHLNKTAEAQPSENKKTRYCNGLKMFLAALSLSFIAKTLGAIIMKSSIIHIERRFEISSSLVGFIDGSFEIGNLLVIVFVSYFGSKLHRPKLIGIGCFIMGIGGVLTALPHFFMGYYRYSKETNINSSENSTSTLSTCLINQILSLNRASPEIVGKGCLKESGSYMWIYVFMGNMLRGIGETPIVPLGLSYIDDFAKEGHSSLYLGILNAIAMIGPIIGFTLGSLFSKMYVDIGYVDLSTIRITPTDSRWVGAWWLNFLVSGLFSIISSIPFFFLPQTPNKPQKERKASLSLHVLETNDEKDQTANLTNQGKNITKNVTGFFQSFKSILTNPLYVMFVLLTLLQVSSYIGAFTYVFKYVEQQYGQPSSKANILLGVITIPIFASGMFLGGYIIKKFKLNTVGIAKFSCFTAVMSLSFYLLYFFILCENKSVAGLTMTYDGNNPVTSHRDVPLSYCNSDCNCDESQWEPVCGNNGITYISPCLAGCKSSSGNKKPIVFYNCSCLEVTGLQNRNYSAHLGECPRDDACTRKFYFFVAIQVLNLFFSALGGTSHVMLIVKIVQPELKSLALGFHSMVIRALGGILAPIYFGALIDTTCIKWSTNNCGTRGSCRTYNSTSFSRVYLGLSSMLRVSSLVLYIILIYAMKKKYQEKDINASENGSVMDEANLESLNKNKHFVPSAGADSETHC

[9] = Solubility of compound in stimulated intestinal fluid; assay type: physicochemical; conditions: simulated intestinal fluid
Cytochrome P450 2C8 = molecular target: T3, Cytochrome P450 2C8 (Homo sapiens, UniProt P10632); test: Inhibition of CYP2C8 (unknown origin); assay type: ADME
T3 sequence (P10632 whole entry): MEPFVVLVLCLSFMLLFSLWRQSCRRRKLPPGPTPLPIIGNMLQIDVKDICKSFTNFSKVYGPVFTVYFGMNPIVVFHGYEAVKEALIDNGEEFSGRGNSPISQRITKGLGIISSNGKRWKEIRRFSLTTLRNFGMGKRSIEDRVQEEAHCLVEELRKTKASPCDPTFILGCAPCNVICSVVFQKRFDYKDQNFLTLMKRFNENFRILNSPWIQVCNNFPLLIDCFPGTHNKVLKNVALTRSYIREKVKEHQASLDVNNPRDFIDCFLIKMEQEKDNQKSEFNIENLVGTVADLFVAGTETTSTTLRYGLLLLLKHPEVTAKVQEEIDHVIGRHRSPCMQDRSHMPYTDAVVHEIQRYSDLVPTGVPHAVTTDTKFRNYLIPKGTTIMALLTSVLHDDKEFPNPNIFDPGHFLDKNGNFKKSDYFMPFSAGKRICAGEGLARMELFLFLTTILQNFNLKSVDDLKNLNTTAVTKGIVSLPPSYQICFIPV

[10] = Unbound volume of distribution in C57BL/6 mouse; assay type: ADME; conditions: in vivo
[11] = Apparent permeability in pig LLC-PK1 cells; assay type: ADME, cell-based, Sus scrofa
[12] = Oral bioavailability in Wistar Han rat; assay type: ADME, organism-based; conditions: in vivo
[13] = Intrinsic clearance in Beagle dog at 0.25 mg/kg, iv or 0.5 mg/kg, po; assay type: ADME, organism-based, Canis lupus familiaris; conditions: in vivo

Sequence of Voltage-gated inwardly rectifying potassium channel KCNH2 (Q12809 whole entry): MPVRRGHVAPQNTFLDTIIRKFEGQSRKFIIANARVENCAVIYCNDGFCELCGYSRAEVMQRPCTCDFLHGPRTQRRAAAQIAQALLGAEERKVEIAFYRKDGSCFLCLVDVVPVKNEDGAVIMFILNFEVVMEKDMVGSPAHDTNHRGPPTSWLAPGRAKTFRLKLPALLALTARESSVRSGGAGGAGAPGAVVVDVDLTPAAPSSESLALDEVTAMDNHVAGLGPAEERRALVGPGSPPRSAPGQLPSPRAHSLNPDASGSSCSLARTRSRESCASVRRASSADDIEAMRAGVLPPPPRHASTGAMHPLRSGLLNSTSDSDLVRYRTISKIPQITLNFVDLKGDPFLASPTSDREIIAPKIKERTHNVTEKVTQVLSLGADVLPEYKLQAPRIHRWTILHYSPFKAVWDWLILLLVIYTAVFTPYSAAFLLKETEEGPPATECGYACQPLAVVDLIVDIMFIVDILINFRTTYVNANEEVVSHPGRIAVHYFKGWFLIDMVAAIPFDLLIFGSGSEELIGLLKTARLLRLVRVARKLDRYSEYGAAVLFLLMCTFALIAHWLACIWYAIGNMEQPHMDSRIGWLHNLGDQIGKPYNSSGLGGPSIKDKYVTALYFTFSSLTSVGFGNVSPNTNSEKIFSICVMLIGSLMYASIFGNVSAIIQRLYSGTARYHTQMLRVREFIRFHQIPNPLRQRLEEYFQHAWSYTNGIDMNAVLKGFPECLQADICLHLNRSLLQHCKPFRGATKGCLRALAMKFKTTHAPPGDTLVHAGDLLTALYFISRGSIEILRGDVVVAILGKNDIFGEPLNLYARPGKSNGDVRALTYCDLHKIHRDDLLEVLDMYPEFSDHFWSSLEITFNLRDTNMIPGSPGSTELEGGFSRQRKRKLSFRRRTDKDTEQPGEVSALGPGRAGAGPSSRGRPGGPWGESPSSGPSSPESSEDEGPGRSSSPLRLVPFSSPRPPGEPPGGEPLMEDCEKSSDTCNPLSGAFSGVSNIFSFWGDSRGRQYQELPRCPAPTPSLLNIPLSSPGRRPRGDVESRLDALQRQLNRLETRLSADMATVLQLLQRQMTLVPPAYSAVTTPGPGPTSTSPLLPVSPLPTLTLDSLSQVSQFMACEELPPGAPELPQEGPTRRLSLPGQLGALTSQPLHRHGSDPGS

## CCn1c(-c2cnc(C)nc2)nc2c(N[C@H]3CCN(C(=O)C4CC4)C3)ncnc21
[1]
  concentration: 110 nM
[2]
  fCmax: 16 µM
[3]
  half-life: 162 min
[4]
  Activity: 70%
[5]
  fCmin: 62 nM
[6]
  pIC50: < 4.30
[7]
  half-life: 258 min
[8]
  inhibition (INH): Not Active
[9]
  solubility: 14 mg/mL (≈ 35.7 mM)
Cytochrome P450 2C8
  pIC50: < 4.30
[10]
  Vdu: 0.4 L/kg
[11]
  Papp: 22 ×10⁻⁶ cm/s
[12]
  bioavailability: 55%
[13]
  CL: 6.2 mL/min/kg
